This is a sample that favours compounds with a hit; in the whole collection about 0.62% have one here.
TNAP inh no acc = blocks human TNAP activity with no phosphate acceptor present | P05186 | AID 1012 | inhibition, % at 20 µM | purified TNAP, CDP-star luminescence, 30 min | 0.26% of 200,000 active;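 active = tissue-nonspecific alkaline phosphatase inhibition above about 50% at 20 µM in the single-dose screen, limit read from the data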
Target sequence (P05186 whole entry, looked up): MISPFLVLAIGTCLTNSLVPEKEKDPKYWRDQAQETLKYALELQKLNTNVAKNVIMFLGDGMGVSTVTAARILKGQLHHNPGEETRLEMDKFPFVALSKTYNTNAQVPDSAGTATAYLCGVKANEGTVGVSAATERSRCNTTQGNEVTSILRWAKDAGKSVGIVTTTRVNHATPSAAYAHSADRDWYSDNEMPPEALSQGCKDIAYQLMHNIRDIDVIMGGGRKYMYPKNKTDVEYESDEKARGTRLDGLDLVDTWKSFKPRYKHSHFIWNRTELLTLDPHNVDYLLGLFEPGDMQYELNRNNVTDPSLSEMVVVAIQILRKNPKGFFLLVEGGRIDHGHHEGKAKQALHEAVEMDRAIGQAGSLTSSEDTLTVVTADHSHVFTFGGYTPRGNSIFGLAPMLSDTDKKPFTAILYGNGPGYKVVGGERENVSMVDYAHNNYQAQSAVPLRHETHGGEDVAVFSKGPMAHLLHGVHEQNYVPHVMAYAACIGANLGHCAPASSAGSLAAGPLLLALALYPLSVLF
TNAP act hiacc = TNAP (human) activation, high acceptor. P05186. 200,000 tested, under 10 active. purified TNAP, CDP-star luminescence, 1 M DEA, 30 min; active compounds read high; 0 = EDTA background, 1 = DMSO-only activity. activation factor at 20 µM;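 active = activation factor at least 2 at 20 µM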
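Test system – human TNAP · Doses – 20 µM single point · Incubation – 30 min, room temperature · Signal – luminescent substrate turnover signal · Read-out basis – activation factor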
PMI activator = phosphomannose isomerase (human) activation; 0.005% of 190,000 active; AID 1214; purified human PMI, coupled resazurin fluorescence, 20 min; active compounds read high; 1 = vehicle control, 0 substrate-free wells; activation factor at 20 µM; P34949;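 active = activation factor of 2 or more at 20 µM, relative to plate controls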
TNAP inh hi DEA = blocks human TNAP under high phosphate acceptor concentration; 0.03% of 200,000 active; inhibition, % at 20 µM; purified TNAP, CDP-star luminescence, 1 M DEA; AID 1135;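 active = over 50% inhibition of tissue-nonspecific alkaline phosphatase at 20 µM in the single-dose screen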
PMI act satM6P = increases human PMI activity with near-saturating mannose 6-phosphate. AID 1216. coupled PMI enzyme assay, resazurin fluorescence, 20 min; active compounds read high; 1 = untreated enzyme, 0 = substrate-free blank. 0.34% of 190,000 active. activation factor at 20 µM;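 active = activation factor of 2 or more at 20 µM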
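Technique: Diaphorase-driven resazurin-to-resorufin fluorescence, excitation 544, emission 590 nm | Assay system: Human PMI in coupled enzyme assay | Times: Enzyme reaction with compound 20 min at room temperature | Medium: HEPES-buffered pH 7.4 with magnesium and detergent | Reagent: Mannose-6-phosphate 1.0 mM (near-saturating) plus 0.22 mM NADP+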
A number is an active result; . = inactive.

SMILES | TNAP inh no acc | TNAP act hiacc | PMI activator | TNAP inh hi DEA | PMI act satM6P
CCN1CCN(C(c2cccs2)C(C)NC(=O)Oc2ccccc2)CC1 (stereo unspecified) | . | . | . | . | .
CCn1c(O)c(/C=N/NC(=O)c2ccncc2)c(=O)[nH]c1=S | 84 | . | . | . | .
Cn1cccc1/C=C1/C(=O)NC(=O)N(Cc2ccccc2)C1=O | . | . | . | . | .
CC1=CC(=C2C(=O)NC(=O)NC2=O)C=C(C(F)(F)F)N1Cc1ccccc1 | . | . | . | . | .
CC1=CC(=C2C(=O)NC(=S)NC2=O)C=C(C(F)(F)F)N1Cc1ccccc1 | . | . | . | . | 2
O=C(N/N=C/C1C(=O)NC(=S)N(c2ccccc2)C1=O)c1cc(Br)c(O)c(Br)c1 (stereo unspecified) | 75 | . | . | . | .
CCOC(=O)c1c(/N=C/C2C(=O)NC(=S)NC2=O)sc2c1CCC2 | . | . | . | . | 2.1
O=c1[nH]c(=S)n(C2CC2)c(O)c1/C=N/Nc1cccc2ccccc12 | . | . | . | . | .
CN(C)c1ccc(C=C2C(=O)NC(=S)NC2=O)cc1[N+](=O)[O-] | . | . | . | . | 2.1
CN1/C(=C\C=C2C(=O)NC(=S)NC2=O)C(C)(C)c2ccccc21 | . | . | . | . | .
CCCCC(=O)N/N=C/c1c(O)n(Cc2ccco2)c(=O)[nH]c1=O | 69 | . | . | . | .
O=C1NC(=O)N(c2ccc3c(c2)OCO3)C(=O)/C1=C\c1ccc(N2CCCCC2)o1 | . | . | . | . | .
CC1(C)CC(=O)C2=C(C1)NC(=O)C21C(C(=O)OC(C)(C)C)=C(N)Oc2ccc(Br)cc21 (stereo unspecified) | . | . | . | . | .
Cn1cnc([N+](=O)[O-])c1Sc1ccc([N+](=O)[O-])cc1 | . | . | . | . | 2
O=C1NC(=O)C2(Cc3ccccc3N3CCCC32)C(=O)N1c1cccc(Cl)c1 (stereo unspecified) | . | . | . | . | .
CC(=O)c1ccc(OC(C)C)c(Cc2c(O)[nH]c(=S)[nH]c2=O)c1 | . | . | . | . | 2.1
CC1=NCCc2c1[nH]c1ccccc21 | . | . | . | . | .
O=C(CN1CCCCC1)c1ccc(OC(F)F)cc1 | . | . | . | . | .
O=C1NC(=O)N(Cc2ccccc2)C(=O)/C1=C\c1ccco1 | . | . | . | . | 2.3
COc1ccccc1-n1c(O)c(C=NCCN2CCNCC2)c(=O)[nH]c1=O | . | . | . | . | .
CCC(C)N1C(=O)/C(=C/c2ccc3c(c2)CCN3CCCCl)C(=O)NC1=S (stereo unspecified) | . | . | . | . | .
CC1(C)OC(c2ccccc2)=C/C(=C/C=C2C(=O)NC(=S)NC2=O)O1 | 59 | . | . | . | .
Cn1cc2c([N+](=O)[O-])cc([N+](=O)[O-])cc2n1 | . | . | . | . | .
C=CCC1C(=O)NC(=S)NC1=O | . | . | . | . | 2
CCc1c(C(=O)NN2C(=O)C3C4CCC(O4)C3C2=O)csc1C (stereo unspecified) | . | . | . | . | .
SMILES | TNAP inh no acc | TNAP act hiacc | PMI activator | TNAP inh hi DEA | PMI act satM6P
CCc1ccccc1N1C(=O)/C(=C/c2ccc(N3CCN(C)CC3)o2)C(=O)NC1=S | 51 | . | . | . | .
CCC(C)n1c(O)c(/C=N/NC(=O)c2ccncc2)c(=O)[nH]c1=S (stereo unspecified) | 75 | . | . | . | .
COc1cccc(C2(O)CCSCC2CN(C)C)c1 (stereo unspecified) | . | . | . | . | .
C=CCN1C(=O)NC(=O)/C(=C/c2ccoc2)C1=O | . | . | . | . | 2.2
c1ccc(-c2[nH]c(-c3ccccc3)[n+](CC3CO3)c2-c2ccccc2)cc1 (stereo unspecified) | . | . | . | . | .
CCN(CC)C1=NC(=[N+](CC)CC)c2ccccc21 | . | . | . | . | .
CC(C)(C)C(=O)c1cn(Cc2ccccc2)c2ccccc12 | . | . | . | . | .
O=C(CN1CCCCC1)c1ccccc1Cl | . | . | . | . | 2
CN(C)c1ccc(C=C2C(=O)NC(=O)NC2=O)cc1[N+](=O)[O-] | . | . | . | . | .
CCn1ccnc1CN1CCCC(C(=O)c2cc(C)c(OC)c(C)c2)C1 (stereo unspecified) | . | . | . | . | .
Cc1ccc2c(c1)CC1(CN2C)C(=O)NC(=O)N(CCc2ccccc2)C1=O (stereo unspecified) | . | . | . | . | 2.1
COc1ccc(C)cc1NC1=NCCCS1 | . | . | . | . | .
O=c1[nH]c(=S)n(C2CC2)c(O)c1/C=N/Nc1ccccc1 | . | . | . | . | 2
CCOC(=O)C(NC(C)=O)C(OC(C)=O)c1cccc(N(CCCl)CCCl)c1 (stereo unspecified) | . | . | . | . | 2
O=C(CN1CCCCC1)c1ccccc1F | . | . | . | . | 2.3
COc1cc(OC)c(C=O)c(OC(=O)N(C)C)c1 | . | . | . | . | .
Cc1ccc(N2C(=O)NC(=O)C3(Cc4ccccc4N4CCN(c5ccccc5)CC43)C2=O)cc1 (stereo unspecified) | . | . | . | . | 2.2
Cc1cccc(N2C(=O)/C(=C/c3ccc(N4CCN(C)CC4)o3)C(=O)NC2=S)c1C | 51 | . | . | . | .
CCOc1ccc(N2C(=O)/C(=C\c3cccs3)C(=O)NC2=S)cc1 | . | . | . | . | 2.2
CCC(C)n1c(O)c(/C=N/Nc2ccccc2)c(=O)[nH]c1=S (stereo unspecified) | . | . | . | . | 2.7
O=c1[nH]c(O)c(/C=C2\C=NN=C2c2ccccc2)c(=O)[nH]1 | 51 | . | . | . | .
O=C(CN1CCCCC1)c1cccc(Br)c1 | . | . | . | . | .
C=CCN1C(=O)NC(=O)/C(=C/c2cccn2C)C1=O | . | . | . | . | .

Screening data from PubChem BioAssay.
